# Measured values of several laboratories.
# Lines come from different studies, so protocols differ.
# JAK1: Tyrosine-protein kinase JAK1 (JAK1, Homo sapiens, UniProt P23458)
# JAK1 JH1: Tyrosine-protein kinase JAK1, JH1 (JAK1, Homo sapiens, UniProt P23458)
# JAK1 JH2: Tyrosine-protein kinase JAK1, JH2 (JAK1, Homo sapiens, UniProt P23458)
SMILES,target,read-out,mode,method,concentration,endpoint,value
O=C(CSc1nc2nccnc2c(=O)n1CCc1ccccc1)Nc1nccs1,JAK1,enzyme activity,inhibitor,,10 µM,inhibition,1%
C=CC(=O)Nc1cc(Nc2nccc(Nc3cc(Cl)c(F)cc3C(C)(C)O)n2)c(OC)cc1N1CC[C@@H](N(C)C)C1,JAK1,enzyme activity,inhibitor,,1 µM,inhibition,6%
CCOc1cc(-c2nncn2C)ccc1Nc1ncc2cc(C)nc(NCC(C)(C)C)c2n1,JAK1,enzyme activity,inhibitor,FRET,1 µM,inhibition,< 15%
CN(CCCC(F)(F)F)c1nccc(-c2cnn3ncccc23)n1,JAK1,binding,,,1 µM,remaining binding,100%
C[C@H](c1cccc(C#N)c1)n1cc(Cl)cc(C(N)=O)c1=N,JAK1 JH1,cell-free assay,,competition with immobilised ligand,1 µM,remaining binding,57%
N[C@H]1CCN(c2nccc(-c3cnn4ncccc34)n2)C1,JAK1,binding,,,1 µM,remaining binding,60%
CC(=O)N1CCC(c2ccc(C(=O)NC(=N)N)cc2C(F)(F)F)CC1,JAK1 JH2,cell-free assay,,competition with immobilised ligand,1 µM,remaining binding,100%
Oc1ccc(-c2nc(-c3ccncc3)c(-c3ccc(F)cc3)[nH]2)cc1,JAK1,cell-free assay,,,0.5 µM,remaining signal,102%
CC(C)(C)c1nc2c(s1)c1nc(N)ncc1c1ccc(NS(=O)(=O)c3c(F)cccc3F)c(F)c12,JAK1,enzyme activity,inhibitor,radiometric,1 µM,remaining activity,90%
CS(=O)(=O)NCC[C@H](NC(=O)c1cncc2c1cnn2-c1ccc(F)cc1)c1ccnc(S(C)(=O)=O)c1,JAK1 JH1,cell-free assay,,competition with immobilised ligand,1 µM,remaining binding,96%
COc1cc(Cl)c(C(=O)N[C@@H](CN[C@H]2CC[C@@H](N)CC2)Cc2ccc(C#N)cc2)cc1-c1ccc(CN[C@H](C)c2ccc(C)cc2)o1,JAK1 JH1,enzyme activity,inhibitor,,1 µM,remaining activity,101%
c1nc2c(Nc3ccc4c(c3)OCCO4)nc(Nc3ccc4c(c3)OCCO4)nc2[nH]1,JAK1 JH2,enzyme activity,inhibitor,,10 µM,activity vs control,2.5%
CC(C)(O)[C@H]1CC[C@H](Nc2ccc3ncc(-c4cccc(C(F)(F)F)c4)n3n2)CC1,JAK1,enzyme activity,inhibitor,,1 µM,remaining activity,82.4%
CC1CCCN1c1nccc(-c2cnn3ncccc23)n1 (stereo not shown),JAK1,binding,,,1 µM,remaining binding,100%
CCN(CC)CCNC(=O)c1c(C)[nH]c(/C=C2\C(=O)Nc3ccc(F)cc32)c1C,JAK1,cell-free assay,,,0.5 µM,remaining signal,71.9%
CN1CC(Oc2cnc(C#N)cc2-c2ccn3nc(NC(=O)C4CC4)cc3c2)C1,JAK1,enzyme activity,inhibitor,,1 µM,inhibition,-10%
CN(C)C(=O)Cn1cc(-c2nc(C3(c4ccc(-c5cnc(N)nc5)cc4)CC3)no2)cn1,JAK1 JH2,cell-free assay,,competition with immobilised ligand,1 µM,remaining binding,100%
O=C1Nc2ccc(Cl)cc2C1=Cc1cc(Cl)c(O)c(Cl)c1,JAK1,cell-free assay,,,0.5 µM,remaining signal,103%
O=C(NCc1ncc(C(F)(F)F)cc1Cl)c1ccc2c(c1)C1(CCS(=O)(=O)CC1)[C@@H](C1CC1)N2S(=O)(=O)c1ccc(F)cc1,JAK1 JH2,cell-free assay,,competition with immobilised ligand,1 µM,remaining binding,85%
Cc1cc(NC(=O)c2cccc3cc(-c4cccc5[nH]nc(N)c45)ccc23)ccc1F,JAK1 JH1,enzyme activity,inhibitor,,0.1 µM,activity vs control,105%
c1cnn2ncc(-c3ccnc(N4CCC45COC5)n3)c2c1,JAK1 JH1,cell-free assay,,,1 µM,remaining signal,95%
CCOC(=O)c1cc2cc(-c3cc(C(=O)NCc4ccc(C(=O)O)cc4)nn3C)ccc2[nH]1,JAK1 JH1,cell-free assay,,competition with immobilised ligand,0.1 µM,remaining binding,100%
COc1cc2ncnc(Nc3ccc(Oc4ccccc4)c(C)c3C)c2cc1OC,JAK1,enzyme activity,inhibitor,,1 µM,inhibition,-4%
CN(C)C1CCN(CC#Cc2nn(C3CCCC3)c3nc(NCc4ccccc4)ncc23)C1 (stereo not shown),JAK1,enzyme activity,inhibitor,FRET,0.1 µM,inhibition,2%
CC1=C(C#N)[C@@H](c2ccc3[nH]nc(C)c3c2)C(C#N)=C(c2ccc(Cl)cc2)N1,JAK1 JH2,cell-free assay,,competition with immobilised ligand,1 µM,remaining binding,38.2%
CCCS(=O)(=O)Nc1ccc(F)c(C(=O)c2c[nH]c3ncc(-c4ccc(Cl)cc4)cc23)c1F,JAK1,enzyme activity,inhibitor,,1 µM,inhibition,< 20%
O=C(Nc1cnn(-c2csc(C(=O)NC3COC3)c2)c1)Nc1ccccc1Cl,JAK1,enzyme activity,inhibitor,,5 µM,remaining activity,98.7%
Nc1ncnc2occ(-c3ccc(NC(=O)Nc4cc(C(F)(F)F)ccc4F)cc3)c12,JAK1 JH1,cell-free assay,inhibitor,,20 µM,remaining signal,0.9%
COc1cc2c(Nc3ccc(Br)cc3F)ncnc2cc1OCC1CCN(C)CC1,JAK1,cell-free assay,,,0.5 µM,remaining signal,99.1%
CS(=O)(=O)c1cc(C2(NC(=O)c3cncc4c3cnn4-c3ccc(F)cc3)CC2)ccn1,JAK1 JH1,cell-free assay,,competition with immobilised ligand,1 µM,remaining binding,96%
Cc1ccc(C(=O)NCc2ccsc2)cc1C#Cc1cn(C(C)C)c2ncnc(N)c12,JAK1 JH1,enzyme activity,inhibitor,,1 µM,activity vs control,94%
